Measurements from ChEMBL document CHEMBL1140055, “Mixed-lineage kinase 1 and mixed-lineage kinase 3 subtype-selective dihydronaphthyl[3,4-a]pyrrolo[3,4-c]carbazole-5-ones: optimization, mixed-lineage kinase 1 crystallography, and oral in vivo activity in 1-methyl-4-phenyltetrahydropyridine models” (J Med Chem, 2008).
pIC50: −log10 of the molar value. Blank lines part the entries; values can stand above or below the molecule they belong to. The source made the active and inactive calls. The rule behind the calls is not given here.

How the values were obtained:
[1] = molecular target: T1, Mitogen-activated protein kinase kinase kinase 9 (Homo sapiens, UniProt P80192); assay: Inhibition of GST-fused human MLK1 at 1 uM
In short: (§1)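 Baculovirus-expressed GST fusions of human MLK1 or MLK3 kinase domain (50 ng MLK1, 100 ng MLK3), myelin basic protein substrate at 500 µg/mL.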
Target sequence in this assay (P80192 whole entry, looked up, the tested form may be a part): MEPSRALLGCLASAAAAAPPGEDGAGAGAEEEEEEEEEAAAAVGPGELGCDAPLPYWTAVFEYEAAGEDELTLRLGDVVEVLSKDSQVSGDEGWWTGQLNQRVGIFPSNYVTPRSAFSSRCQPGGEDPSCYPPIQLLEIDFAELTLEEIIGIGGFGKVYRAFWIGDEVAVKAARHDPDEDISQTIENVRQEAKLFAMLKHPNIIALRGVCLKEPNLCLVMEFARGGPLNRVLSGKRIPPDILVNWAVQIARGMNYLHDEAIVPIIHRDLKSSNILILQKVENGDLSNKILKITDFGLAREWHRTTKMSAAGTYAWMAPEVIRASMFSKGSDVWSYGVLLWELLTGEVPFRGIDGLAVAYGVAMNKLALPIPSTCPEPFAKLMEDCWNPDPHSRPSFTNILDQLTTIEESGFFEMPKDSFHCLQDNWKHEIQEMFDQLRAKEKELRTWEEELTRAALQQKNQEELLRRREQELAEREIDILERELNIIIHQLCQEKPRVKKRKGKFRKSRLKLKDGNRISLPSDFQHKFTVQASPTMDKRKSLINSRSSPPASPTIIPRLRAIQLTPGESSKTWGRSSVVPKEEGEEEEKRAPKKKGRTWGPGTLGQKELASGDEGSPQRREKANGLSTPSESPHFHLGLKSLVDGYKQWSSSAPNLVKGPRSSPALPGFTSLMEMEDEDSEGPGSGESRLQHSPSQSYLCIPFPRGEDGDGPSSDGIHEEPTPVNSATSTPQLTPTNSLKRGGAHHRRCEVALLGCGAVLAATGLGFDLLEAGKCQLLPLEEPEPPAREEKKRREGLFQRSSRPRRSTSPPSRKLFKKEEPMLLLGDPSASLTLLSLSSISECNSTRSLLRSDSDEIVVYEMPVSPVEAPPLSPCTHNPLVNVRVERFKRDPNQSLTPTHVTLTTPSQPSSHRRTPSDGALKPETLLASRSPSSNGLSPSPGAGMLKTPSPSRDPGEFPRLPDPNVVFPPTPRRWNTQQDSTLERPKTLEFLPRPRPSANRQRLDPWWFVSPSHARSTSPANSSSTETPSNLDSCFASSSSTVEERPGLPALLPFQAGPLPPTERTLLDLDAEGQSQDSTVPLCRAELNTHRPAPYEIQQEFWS

[2] = molecular target: T2, Mitogen-activated protein kinase kinase kinase 11 (Homo sapiens, UniProt Q16584); assay: Inhibition of GST-fused human MLK3 at 1 uM; in short: as §1
Target sequence in this assay (Q16584 whole entry, looked up, the tested form may be a part): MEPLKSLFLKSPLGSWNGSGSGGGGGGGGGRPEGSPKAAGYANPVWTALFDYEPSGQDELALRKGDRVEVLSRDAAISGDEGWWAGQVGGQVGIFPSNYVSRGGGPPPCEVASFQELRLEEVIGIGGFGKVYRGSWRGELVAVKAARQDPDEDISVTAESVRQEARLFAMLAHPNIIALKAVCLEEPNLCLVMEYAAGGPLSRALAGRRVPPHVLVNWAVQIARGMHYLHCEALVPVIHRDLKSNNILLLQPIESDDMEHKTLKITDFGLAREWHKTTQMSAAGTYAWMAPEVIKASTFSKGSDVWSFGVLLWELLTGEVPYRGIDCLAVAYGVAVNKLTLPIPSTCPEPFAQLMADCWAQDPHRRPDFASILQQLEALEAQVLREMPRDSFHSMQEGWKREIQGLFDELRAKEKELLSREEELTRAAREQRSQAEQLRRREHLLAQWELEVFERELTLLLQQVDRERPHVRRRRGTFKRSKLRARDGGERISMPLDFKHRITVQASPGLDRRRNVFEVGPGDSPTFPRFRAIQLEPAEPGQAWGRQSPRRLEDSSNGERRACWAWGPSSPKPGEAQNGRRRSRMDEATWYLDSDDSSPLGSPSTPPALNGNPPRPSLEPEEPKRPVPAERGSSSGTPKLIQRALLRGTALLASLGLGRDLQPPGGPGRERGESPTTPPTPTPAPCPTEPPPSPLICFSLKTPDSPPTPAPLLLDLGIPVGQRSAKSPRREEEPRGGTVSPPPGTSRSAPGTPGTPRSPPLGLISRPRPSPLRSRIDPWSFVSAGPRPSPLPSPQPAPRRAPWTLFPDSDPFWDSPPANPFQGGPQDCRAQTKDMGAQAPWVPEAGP

[3] = molecular target: T1, Mitogen-activated protein kinase kinase kinase 9; assay: Inhibition of GST-fused human MLK1
In short: (§2)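 GST fusions of human MLK kinase domains from baculovirus (50 ng MLK1_KD, 150 ng MLK2_KD/LZ, 100 ng MLK3_KD), substrate 500 µg/mL myelin basic protein. Buffer 20 mM Hepes pH 7.2, 5 mM EGTA, 15 mM MgCl2, 1 mM DTT, 25 mM β-glycerophosphate, 0.1% BSA, 2% DMSO.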
Target sequence in this assay (P80192 whole entry, the tested form may be a part): as the sequence (P80192 whole entry, looked up, the tested form may be a part) above

[4] = molecular target: T2, Mitogen-activated protein kinase kinase kinase 11; assay: Inhibition of GST-fused human MLK3; in short: as §2
Target sequence in this assay (Q16584 whole entry, the tested form may be a part): as the sequence (Q16584 whole entry, looked up, the tested form may be a part) above

[5] = system: SH-SY5Y; assay: Neuroprotective activity against human SH-SY5Y cells assessed as inhibition of MPP+-induced cell death; type: functional, cell-based
[6] = molecular target: T1, Mitogen-activated protein kinase kinase kinase 9; assay: Inhibition of GST-fused human MLK1 expressed in CHO cells assessed as MKK4 phosphorylation; type: cell-based
In short: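 CHO cells transfected with MLK1 plus dominant-negative MKK4 cDNA; phospho-MKK4 quantified by ELISA; IC50 derived.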
Target sequence in this assay (P80192 whole entry, the tested form may be a part): as the sequence (P80192 whole entry, looked up, the tested form may be a part) above

[7] = molecular target: Vascular endothelial growth factor receptor 1 (Homo sapiens, UniProt P17948); assay: Inhibition of human VEGFR1 expressed in baculovirus insect cell system
Vascular endothelial growth factor receptor 1, sequence (P17948 whole entry): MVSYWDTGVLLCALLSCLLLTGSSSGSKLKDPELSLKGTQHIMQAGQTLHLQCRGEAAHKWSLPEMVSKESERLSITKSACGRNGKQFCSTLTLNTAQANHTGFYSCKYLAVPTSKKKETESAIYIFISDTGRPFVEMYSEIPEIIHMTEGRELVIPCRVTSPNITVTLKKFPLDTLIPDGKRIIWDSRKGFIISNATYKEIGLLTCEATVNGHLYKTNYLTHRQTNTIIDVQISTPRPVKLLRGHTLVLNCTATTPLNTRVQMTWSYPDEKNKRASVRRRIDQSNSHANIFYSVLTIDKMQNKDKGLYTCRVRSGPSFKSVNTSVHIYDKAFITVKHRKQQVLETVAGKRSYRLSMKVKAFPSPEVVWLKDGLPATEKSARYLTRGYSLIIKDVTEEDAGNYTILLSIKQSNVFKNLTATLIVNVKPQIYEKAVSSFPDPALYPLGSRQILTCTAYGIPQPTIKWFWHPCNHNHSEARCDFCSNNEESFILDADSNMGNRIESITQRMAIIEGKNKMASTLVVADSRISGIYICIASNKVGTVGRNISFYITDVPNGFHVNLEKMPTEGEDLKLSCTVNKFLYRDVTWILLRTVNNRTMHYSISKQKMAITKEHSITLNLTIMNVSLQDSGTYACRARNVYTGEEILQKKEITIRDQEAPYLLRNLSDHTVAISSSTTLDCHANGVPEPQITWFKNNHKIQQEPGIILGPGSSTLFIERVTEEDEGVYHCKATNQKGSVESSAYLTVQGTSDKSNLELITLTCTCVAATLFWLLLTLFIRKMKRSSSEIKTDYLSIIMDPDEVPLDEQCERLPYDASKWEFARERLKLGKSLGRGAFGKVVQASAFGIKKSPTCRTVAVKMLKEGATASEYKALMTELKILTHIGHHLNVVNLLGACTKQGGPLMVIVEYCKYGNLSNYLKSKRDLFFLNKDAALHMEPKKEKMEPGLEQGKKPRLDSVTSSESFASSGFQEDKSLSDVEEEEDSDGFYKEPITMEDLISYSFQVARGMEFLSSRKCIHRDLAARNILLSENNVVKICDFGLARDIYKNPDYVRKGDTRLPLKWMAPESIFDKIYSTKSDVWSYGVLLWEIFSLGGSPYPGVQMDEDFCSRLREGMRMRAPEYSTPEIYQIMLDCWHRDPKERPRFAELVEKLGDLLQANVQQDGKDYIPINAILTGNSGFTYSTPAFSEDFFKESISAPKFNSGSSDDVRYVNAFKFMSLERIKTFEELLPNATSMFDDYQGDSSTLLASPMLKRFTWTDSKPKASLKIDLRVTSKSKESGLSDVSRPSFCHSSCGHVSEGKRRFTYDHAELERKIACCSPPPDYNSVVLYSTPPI

[8] = molecular target: Vascular endothelial growth factor receptor 2 (Homo sapiens, UniProt P35968); assay: Inhibition of human VEGFR2 expressed in baculovirus insect cell system
Vascular endothelial growth factor receptor 2, sequence (P35968 whole entry): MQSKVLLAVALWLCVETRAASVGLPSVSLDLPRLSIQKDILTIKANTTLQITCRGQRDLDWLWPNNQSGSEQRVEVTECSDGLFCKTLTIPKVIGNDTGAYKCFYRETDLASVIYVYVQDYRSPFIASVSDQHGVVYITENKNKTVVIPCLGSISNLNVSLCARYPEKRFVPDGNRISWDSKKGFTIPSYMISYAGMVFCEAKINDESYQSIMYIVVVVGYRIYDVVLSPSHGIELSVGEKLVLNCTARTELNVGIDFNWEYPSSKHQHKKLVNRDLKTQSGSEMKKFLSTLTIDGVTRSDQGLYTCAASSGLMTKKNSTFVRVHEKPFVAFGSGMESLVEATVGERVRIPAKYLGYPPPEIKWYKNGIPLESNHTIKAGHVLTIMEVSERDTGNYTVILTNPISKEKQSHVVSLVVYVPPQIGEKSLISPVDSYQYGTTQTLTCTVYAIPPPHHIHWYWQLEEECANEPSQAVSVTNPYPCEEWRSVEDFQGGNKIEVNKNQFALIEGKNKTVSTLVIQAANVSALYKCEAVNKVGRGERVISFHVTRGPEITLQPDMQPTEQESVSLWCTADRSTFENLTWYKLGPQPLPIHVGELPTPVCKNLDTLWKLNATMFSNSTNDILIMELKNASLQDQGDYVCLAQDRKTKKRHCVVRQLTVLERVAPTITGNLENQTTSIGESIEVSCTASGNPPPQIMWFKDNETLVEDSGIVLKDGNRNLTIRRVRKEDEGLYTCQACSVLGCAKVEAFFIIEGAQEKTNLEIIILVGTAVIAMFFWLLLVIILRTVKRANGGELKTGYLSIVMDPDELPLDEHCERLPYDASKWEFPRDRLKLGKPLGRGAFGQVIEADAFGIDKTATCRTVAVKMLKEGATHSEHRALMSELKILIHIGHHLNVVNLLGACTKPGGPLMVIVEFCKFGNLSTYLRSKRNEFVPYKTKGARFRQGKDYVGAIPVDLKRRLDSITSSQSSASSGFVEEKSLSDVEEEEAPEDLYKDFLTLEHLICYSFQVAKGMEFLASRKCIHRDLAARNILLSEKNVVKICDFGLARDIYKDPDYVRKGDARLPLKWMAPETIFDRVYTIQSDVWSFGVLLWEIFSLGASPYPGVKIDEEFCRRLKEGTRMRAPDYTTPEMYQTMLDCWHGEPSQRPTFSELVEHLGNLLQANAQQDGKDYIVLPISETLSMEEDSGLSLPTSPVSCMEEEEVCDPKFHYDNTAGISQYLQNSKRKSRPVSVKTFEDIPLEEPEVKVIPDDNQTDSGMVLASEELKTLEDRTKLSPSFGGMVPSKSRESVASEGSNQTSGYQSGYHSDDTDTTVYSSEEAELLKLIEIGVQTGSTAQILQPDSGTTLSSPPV

[9] = molecular target: Vascular endothelial growth factor receptor 3 (Homo sapiens, UniProt P35916); assay: Inhibition of human VEGFR3 expressed in baculovirus insect cell system
[10] = system: Mus musculus; assay: Inhibition of MPTP-induced increase in pMKK4 levels in mouse at 1 mg/kg, sc administered 2 hrs before MPTP challenge followed by 10 mg/kg, sc 2 hrs after MPTP challenge
[11] = molecular target: Fibroblast growth factor receptor 1 (Homo sapiens, UniProt P11362); assay: Inhibition of human FGFR1 expressed in baculovirus insect cell system
[12] = molecular target: Mitogen-activated protein kinase 14 (Homo sapiens, UniProt Q16539); assay: Inhibition of human P38alpha expressed in baculovirus insect cell system
[13] = Inhibition of human IRK expressed in baculovirus insect cell system
[14] = molecular target: Cyclin-dependent kinase; assay: Inhibition of human CDK expressed in baculovirus insect cell system
[15] = molecular target: Serine/threonine-protein kinase Chk1/2 (Homo sapiens, UniProt O96017+O14757); assay: Inhibition of human CHK1/2 expressed in baculovirus insect cell system
[16] = molecular target: Tyrosine-protein kinase Lck (Homo sapiens, UniProt P06239); assay: Inhibition of human Lck expressed in baculovirus insect cell system
[17] = molecular target: Tyrosine-protein kinase Fyn (Homo sapiens, UniProt P06241); assay: Inhibition of human Fyn kinase expressed in baculovirus insect cell system
[18] = Half life in Sprague-Dawley rat at 2 mg/kg, iv; type: ADME, organism-based; design: dose 2 mg/kg, route intravenous; settings: in vivo
In short: (§3)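 Rat PK: iv dose into lateral tail vein in 3% DMSO/30% solutol/67% PBS; oral gavage in 50% Tween 80/40% propylene carbonate/10% propylene glycol, rats fasted overnight before oral dosing. Serial tail-vein blood at seven times over 6 h into heparinized tubes. Plasma protein-precipitated with acetonitrile, analysed with internal standard by LC-MS/MS. Bioavailability from iv versus po AUCs.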

[19] = AUC in Sprague-Dawley rat at 2 mg/kg, iv; type: ADME, organism-based; design: dose 2 mg/kg, route intravenous; settings: plasma
In short: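 Single intravenous dose into the lateral tail vein in 3% DMSO, 30% solutol and 67% phosphate-buffered saline. Serial heparinized blood samples were taken from the lateral tail vein at seven times over 6 h. Plasma was separated by centrifugation, deproteinized with acetonitrile and analysed for drug against an internal standard by LC-MS/MS.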

[20] = Volume of distribution in Sprague-Dawley rat at 2 mg/kg, iv; type: ADME, organism-based; design: dose 2 mg/kg, route intravenous; settings: in vivo; in short: as §3
[21] = Clearance in Sprague-Dawley rat at 2 mg/kg, iv; type: ADME, organism-based; design: dose 2 mg/kg, route intravenous; settings: in vivo; in short: as §3
[22] = AUC in Sprague-Dawley rat at 4 mg/kg, po; type: ADME, organism-based; design: dose 4 mg/kg, route oral; settings: plasma
In short: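 Rats were fasted overnight, then dosed by oral gavage in 50% Tween 80, 40% propylene carbonate and 10% propylene glycol. Serial heparinized blood samples were taken from the lateral tail vein at seven times over 6 h. Plasma was deproteinized with acetonitrile and analysed for drug against an internal standard by LC-MS/MS.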

[23] = Cmax in Sprague-Dawley rat at 4 mg/kg, po; type: ADME, organism-based; design: dose 4 mg/kg, route oral; settings: in vivo
[24] = Half life in Sprague-Dawley rat at 4 mg/kg, po; type: ADME, organism-based; design: dose 4 mg/kg, route oral; settings: in vivo
[25] = Oral bioavailability in Sprague-Dawley rat at 4 mg/kg; type: ADME, organism-based; settings: in vivo; in short: as §3
[26] = Metabolic stability in rat liver S9 fraction after 2 hrs in presence of NADPH; type: ADME, subcellular; settings: read-out: Stability
In short: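 Incubated 2 h in rat liver S9 preparation with NADPH; percent parent remaining reported.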

[27] = system: Mus musculus; assay: Inhibition of MPTP-induced increase in pMKK4 levels in mouse at 6.7 mg/kg, po administered 2 hrs before MPTP challenge followed by 40 mg/kg, sc 2 hrs after MPTP challenge; type: functional
In short: (§4)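 Mice dosed orally at 6.7 mg/kg 2 h before and 2 h after MPTP (40 mg/kg sc). Substantia nigra dissected 2 h after second dose; pMKK4 measured by immunoblot against treated and control groups. Plasma drug levels taken 2 h after dosing (4 h post-MPTP).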

[28] = Plasma concentration in mouse at 6.7 mg/kg, po administered 2 hrs before MPTP challenge followed by 40 mg/kg, sc 2 hrs after MPTP challenge; type: ADME, organism-based; settings: other: po followed by sc; in short: as §4
[29] = system: Mus musculus; assay: Neuroprotective activity against MPTP-induced loss of striatal dopamine markers in mouse at 2 mg/kg, po administered once daily; type: functional, organism-based; design: dose 2 mg/kg
In short: (§5)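 Mouse MPTP neurotoxicity: low dose 20 mg/kg sc, assessing striatal DA terminals by GBR-12935 binding; high dose 40 mg/kg sc, assessing striatal DA markers and substantia nigra cell bodies by TH immunoreactivity. Test compounds given orally, q.d. or b.i.d.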

[30] = system: Mus musculus; assay: Neuroprotective activity against MPTP-induced loss of substantia nigra dopamine cell bodies in mouse at 2 mg/kg, po administered once daily; type: functional, organism-based; design: dose 2 mg/kg; in short: as §5
[31] = molecular target: Platelet-derived growth factor receptor beta (Homo sapiens, UniProt P09619); assay: Inhibition of human PDGFRbeta expressed in baculovirus insect cell system
[32] = molecular target: Mitogen-activated protein kinase kinase kinase 10 (Homo sapiens, UniProt Q02779); assay: Inhibition of human MLK2 expressed in baculovirus insect cell system
In short: as §2, with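 “DMSO. […] 15 min at 37 °C, TCA precipitation, scintillation counting. IC50 by variable-slope sigmoidal fit, average of duplicates within 20%.” for “DMSO.”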

[33] = molecular target: High affinity nerve growth factor receptor (Homo sapiens, UniProt P04629); assay: Inhibition of human TrkA expressed in baculovirus insect cell system
[34] = molecular target: c-Jun N-terminal kinase, JNK (Homo sapiens, UniProt P45983+P53779+P45984); assay: Inhibition of human JNK expressed in baculovirus insect cell system
[35] = molecular target: T3, Dual specificity mitogen-activated protein kinase kinase 4 (Homo sapiens, UniProt P45985); assay: Inhibition of human MKK4/7 expressed in baculovirus insect cell system
T3 sequence (P45985 whole entry): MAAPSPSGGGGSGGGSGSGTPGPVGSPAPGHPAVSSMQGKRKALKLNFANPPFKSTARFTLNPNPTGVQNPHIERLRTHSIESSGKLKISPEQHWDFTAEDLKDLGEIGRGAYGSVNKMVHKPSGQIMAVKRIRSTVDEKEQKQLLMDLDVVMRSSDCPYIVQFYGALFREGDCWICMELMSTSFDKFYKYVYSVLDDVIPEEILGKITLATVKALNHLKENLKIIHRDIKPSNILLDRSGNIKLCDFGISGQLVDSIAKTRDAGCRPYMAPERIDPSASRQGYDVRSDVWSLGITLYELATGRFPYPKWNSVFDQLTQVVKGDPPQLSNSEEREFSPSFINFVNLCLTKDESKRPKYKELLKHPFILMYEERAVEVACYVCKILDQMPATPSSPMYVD

[36] = molecular target: Protein kinase C (PKC); assay: Inhibition of human PKC expressed in baculovirus insect cell system

SMILES: COc1ccc2c(c1)CCc1c-2c2c(c3c4ccccc4n(CCCO)c13)CNC2=O
pIC50 [3]: 7.00 | pIC50 [4]: 7.06

SMILES: COc1ccc2c(c1)CCc1c-2c2c(c3c4ccccc4n(CCO)c13)CNC2=O
pIC50 [11]: < 5.00 | pIC50 [12]: < 5.00 | pIC50 [13]: < 5.00 | IC50 [14]: > 10000 nM | IC50 [15]: > 10000 nM | pIC50 [16]: 5.19 | pIC50 [17]: 5.47 | half-life [18]: 0.6 h | AUC [19]: 1730 ng·h/mL | Vd [20]: 0.9 L/kg | clearance [21]: 19 mL/min/kg | AUC [22]: 1990 ng·h/mL | Cmax [23]: 572 ng/mL | half-life [24]: 1.4 h | bioavailability [25]: 57% | remaining at 2 h [26]: 44% | pIC50 [5]: 7.49 | inhibition (INH) [27]: 68% | concentration at 2 h [28]: 250 nM | Activity [29]: Active | Activity [30]: Active | pIC50 [31]: < 5.00 | pIC50 [6]: 6.90 | pIC50 [32]: 5.80 | pIC50 [33]: 5.90 | IC50 [34]: > 30000 nM | pIC50 [35]: < 5.52 | IC50 [36]: > 10000 nM | pIC50 [7]: < 5.00 | pIC50 [8]: 5.33 | pIC50 [9]: < 5.00 | pIC50 [3]: 6.99 | pIC50 [4]: 7.26

SMILES: COCCOc1ccc2c(c1)CCc1c-2c2c(c3c4ccccc4n(CCO)c13)CNC2=O
inhibition [1]: 52% | inhibition [2]: 40%

Now from value to molecule, other results behind:

inhibition [1]: 32% | inhibition [2]: 30%
SMILES: O=C1NCc2c1c1c(c3c2c2ccccc2n3CCO)CCc2cc(O)ccc2-1

pIC50 [6]: 7.14 | pIC50 [7]: 6.68 | pIC50 [8]: 7.37 | pIC50 [9]: 7.41 | pIC50 [4]: 7.19
SMILES: CCSCc1ccc2c(c1)c1c3c(c4c5cc(CSCC)ccc5n5c4c1n2[C@H]1C[C@](O)(C(=O)OC)[C@]5(C)O1)CNC3=O [CEP-1347]
pIC50 [5]: 8.28 | inhibition (INH) [10]: 45%
